Our source for the Activity values is ChEMBL document CHEMBL1151475, “Thiopurine drugs azathioprine and 6-mercaptopurine inhibit Mycobacterium paratuberculosis growth in vitro” (2008).

Format in all cases: functional
Experiment [1] deals with Mycobacterium avium subsp. paratuberculosis. Put plainly: Antituberculosis activity against Mycobacterium paratuberculosis ATCC 19698 isolated from bovine assessed as minimum drug level resulting in no detectable growth at 10^6 CFU of inoculum after 56 days by MGIT 960 susceptibility test. In a few lines: (§1)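 M. paratuberculosis ATCC 19698 at 10^6 CFU per MGIT ParaTB tube in duplicate, drugs at final 1.0–64.0 μg/ml, 37°C in MGIT 960. Inhibition is the lowest concentration whose time to detection exceeds the 1:100 diluted-inoculum solvent control. No detectable growth means the tube never signals positive through 56 days.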

Experiment [2] shares this test system. Put plainly: Antituberculosis activity against Mycobacterium paratuberculosis ATCC 19698 isolated from bovine assessed as lowest drug level producing inhibition at 10^6 CFU of inoculum by MGIT 960 susceptibility test. In a few lines: as §1
Experiment [3] shares this test system. Put plainly: Antituberculosis activity against Mycobacterium paratuberculosis ATCC 19698 isolated from bovine assessed as lowest drug level producing inhibition at 10^6 CFU of inoculum by agar counting method. In a few lines: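 ATCC 19698 at 10^6 CFU was exposed to drug (1.0–64.0 μg/ml) in MGIT ParaTB medium at 37°C. Aliquots taken at 3 and 5 days were centrifuged, resuspended in PBS and declumped with glass beads. Serial dilutions were plated in quadruplicate on 7H10/OADC/mycobactin J and counted after 8 weeks. Inhibition is the lowest concentration giving a 2 log10 (99%) CFU reduction.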

Where only a bound is given, the exact number is not on record here.

For `CCn1cc(C(=O)O)c(=O)c2ccc(C)nc21` [NALIDIXIC ACID], the Activity in experiment [1], in experiment [2] and in experiment [3] was greater than 64 µg/mL throughout.
For the compound `CO[C@H]1/C=C/O[C@@]2(C)Oc3c(C)c(O)c4c(O)c(c(/C=N/N5CCN(C)CC5)c(O)c4c3C2=O)NC(=O)/C(C)=C\C=C\[C@H](C)[C@H](O)[C@@H](C)[C@@H](O)[C@@H](C)[C@H](OC(C)=O)[C@@H]1C` [RIFAMPIN], the Activity in experiment [1] was greater than 64 µg/mL; in experiment [2] it was 2 µg/mL; in experiment [3], 2 µg/mL.
On to `Nc1ccc(S(=O)(=O)Nc2ccccn2)cc1` [SULFAPYRIDINE], for which the Activity in experiment [1], in experiment [2] and in experiment [3] was greater than 64 µg/mL in each case.
Take `O=C(O)c1cc(/N=N/c2ccc(S(=O)(=O)Nc3ccccn3)cc2)ccc1O` [SULFASALAZINE]: the Activity in experiment [1], in experiment [2] and in experiment [3] was greater than 64 µg/mL in each case.
